The source made the active and inactive calls. No cut-off for these calls is given here.
Experiments:
Staphylococcus aureus = assay: Antibacterial activity against Staphylococcus aureus at 100 ug/ml; assay type: functional, organism-based
Ehrlich = assay: Cytotoxicity activity against mouse EAC at 100 ug/ml; assay type: functional, cell-based
Candida albicans = assay: Antifungal activity against Candida albicans at 100 ug/ml; assay type: functional, organism-based
Escherichia coli = assay: Antibacterial activity against Escherichia coli at 100 ug/ml; assay type: functional, organism-based
[1] = test system: Radical scavenging activity; assay: Antioxidant activity assessed as DPPH radical scavenging activity after 30 mins; assay type: functional
Outline: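 In EtOH, test concentrations 5, 10, 20, 50, 100 µM mixed with DPPH (0.1 mM final). A517 read after 30 min. Percent inhibition calculated against DPPH-only control, corrected for the compound's own absorbance at 517 nm. IC50 taken from the plotted inhibition curve as the concentration scavenging 50% of DPPH. Trolox served as positive control.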

SMILES	IC50 [1] [µM]	Activity (Staphylococcus aureus)	Activity (Ehrlich)	Activity (Candida albicans)	Activity (Escherichia coli)
C=C1CCC[C@H]2[C@](C)(CC3=CC(=O)C(NC)=CC3=O)[C@@H](C)CC[C@@]12C	–	inactive	inactive	inactive	inactive
C=C1CCC[C@H]2[C@](C)(CC3=CC(=O)C=C(NC)C3=O)[C@@H](C)CC[C@@]12C	–	inactive	inactive	inactive	inactive
C=C1CCC[C@H]2[C@](C)(CC3=CC(=O)C=C(Nc4ccc(O)c(C[C@]5(C)[C@@H](C)CC[C@@]6(C)C(=C)CCC[C@@H]56)c4)C3=O)[C@@H](C)CC[C@@]12C [POPOLOHUANONE A]	35	–	–	–	–
C=C1CCC[C@H]2[C@](C)(CC3=CC(=O)C(N)=CC3=O)[C@@H](C)CC[C@@]12C	–	inactive	inactive	inactive	inactive
C=C1CCC[C@H]2[C@](C)(CC3=CC(=O)C=C(N)C3=O)[C@@H](C)CC[C@@]12C	–	inactive	inactive	inactive	inactive

Now from value to compound, other results behind:

IC50 [1] [µM]	SMILES	Activity (Staphylococcus aureus)	Activity (Ehrlich)	Activity (Candida albicans)	Activity (Escherichia coli)
19	C=C1CCC[C@H]2[C@](C)(Cc3cc(O)ccc3O)[C@@H](C)CC[C@@]12C [ARENAROL]	–	–	–	–
35	C=C1CCC[C@H]2[C@](C)(CC3=CC(=O)C(Nc4ccc(O)c(C[C@]5(C)[C@@H](C)CC[C@@]6(C)C(=C)CCC[C@@H]56)c4)=CC3=O)[C@@H](C)CC[C@@]12C [POPOLOHUANONE F]	inactive	inactive	inactive	inactive
16	Cc1c(C)c2c(c(C)c1O)CCC(C)(C(=O)O)O2 (centres undefined) [TROLOX]	–	–	–	–
